Values after ≈ are worked out from the molar mass of the structure shown. Active and inactive are the calls of the source. The calls are words filed in the database; no cut-off is given here.
What was measured:
[1] = Antioxidant activity assessed as DPPH radical scavenging activity after 3 hrs by spectrophotometry; type: physicochemical
Summary of the method: (§1)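 DPPH (0.51 mM in methanol) was mixed 1:1 by volume with the compound at several concentrations (100, 50, 25 … µg/mL range). Absorbance was read against a control, and % inhibition = (A0−As)/A0 ×100. Readings were taken at 30 min and 3 h, with ascorbic acid as the reference. Triplicate measurements.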

[2] = Metal chelating activity of the compound assessed as formation of iron complex after 20 mins by spectrophotometry; type: physicochemical
Summary of the method: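 Fe2+ chelation was measured by disruption of the o-phenanthroline–Fe2+ complex. O-phenanthroline (0.05% in methanol) and FeCl2 (0.1%) were mixed with the sample at various concentrations and held at room temperature for 20 min, then read at 510 nm. EDTA was the standard chelator. % chelation = (Acontrol−Asample)/Acontrol ×100, and IC50 came from plots of % chelation versus concentration. Triplicates.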

[3] = Antioxidant activity assessed as DPPH radical scavenging activity after 30 mins by spectrophotometry; type: physicochemical; summary of the method: as §1
[4] = system: Bacillus subtilis; assay: Antimicrobial activity against Bacillus subtilis NCIB 3610 by agar well diffusion method; type: functional; details: subsp. subtilis str. NCIB 3610
[5] = system: Escherichia coli; assay: Antimicrobial activity against Escherichia coli ATCC 8739 by agar well diffusion method; type: functional
[6] = system: Staphylococcus aureus; assay: Antimicrobial activity against Staphylococcus aureus ATCC 25923 by agar well diffusion method; type: functional
[7] = system: Pseudomonas aeruginosa; assay: Antimicrobial activity against Pseudomonas aeruginosa NCIMB 8295 assessed as zone of inhibition at 100 ug/ml by agar well diffusion method; type: functional; details: for zone of inhibition at 100 µg/mL: read-out: IZ
Summary of the method: (§2)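 For the agar well diffusion screen, samples at 100 µg/mL were made from a stock of 10 mg in 1 mL EtOH diluted 1:1 (v/v) with Mueller-Hinton medium. The zone of inhibition was scored as 5–10 mm poor, 10–15 moderate, 15–20 good and 20–25 very good. Gentamycin and nystatin were the reference drugs. Strains were confirmed at the University of Botswana microbiology laboratory.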

[8] = system: Escherichia coli; assay: Antimicrobial activity against Escherichia coli ATCC 8739 assessed as zone of inhibition at 100 ug/ml by agar well diffusion method; type: functional; details: for zone of inhibition at 100 µg/mL: read-out: IZ; summary of the method: as §2
[9] = system: Bacillus subtilis; assay: Antimicrobial activity against Bacillus subtilis NCIB 3610 assessed as zone of inhibition at 100 ug/ml by agar well diffusion method; type: functional; details: for zone of inhibition at 100 µg/mL: subsp. subtilis str. NCIB 3610, read-out: IZ; for Activity: subsp. subtilis str. NCIB 3610; summary of the method: as §2
[10] = system: Pseudomonas aeruginosa; assay: Antimicrobial activity against Pseudomonas aeruginosa NCIMB 8295 by agar well diffusion method; type: functional
[11] = system: Candida albicans; assay: Antifungal activity against Candida albicans assessed as zone of inhibition at 100 ug/ml by agar well diffusion method; type: functional; details: for zone of inhibition at 100 µg/mL: read-out: IZ; summary of the method: as §2
[12] = system: Staphylococcus aureus; assay: Antimicrobial activity against Staphylococcus aureus ATCC 25923 assessed as zone of inhibition at 100 ug/ml by agar well diffusion method; type: functional; details: for zone of inhibition at 100 µg/mL: read-out: IZ; summary of the method: as §2
[13] = system: Candida albicans; assay: Antifungal activity against Candida albicans by agar well diffusion method; type: functional

Row | Compound | IC50 [1] | IC50 [2] | IC50 [3] | MIC [4] | MIC [5] | MIC [6] | zone of inhibition at 100 µg/mL [7] | zone of inhibition at 100 µg/mL [8] | zone of inhibition at 100 µg/mL [9] | MIC [10] | zone of inhibition at 100 µg/mL [11] | zone of inhibition at 100 µg/mL [12] | MIC [13] | Activity [8] | Activity [9] | Activity [12] | Activity [7] | Activity [11]
1 | COc1ccc(C(=O)/C=C/c2cccc([N+](=O)[O-])c2)c(OC)c1 | 96.22 µg/mL (≈ 307 µM) | 95.13 µg/mL (≈ 304 µM) | 133.57 µg/mL (≈ 426 µM) |  |  |  |  |  |  |  |  |  |  |  |  |  |  | 
2 | O=C1NN=C2C=C(c3cccs3)CC(c3cccc([N+](=O)[O-])c3)C12 (stereo not drawn) | 63.78 µg/mL (≈ 188 µM) | 86.96 µg/mL (≈ 256 µM) | 100.61 µg/mL (≈ 296 µM) | 0.313 µg/mL (≈ 0.922 µM) | 2.5 µg/mL (≈ 7.37 µM) | 2.5 µg/mL (≈ 7.37 µM) | 10 mm | 11 mm | 22 mm | 2.5 µg/mL (≈ 7.37 µM) | 23 mm | 9 mm | 0.313 µg/mL (≈ 0.922 µM) |  |  |  |  | 
3 | O=C1ON=C2C=C(c3ccccc3)CC(c3cccc([N+](=O)[O-])c3)C12 (stereo not drawn) | 215.71 µg/mL (≈ 645 µM) | 750.45 µg/mL (≈ 2240 µM) | 312.28 µg/mL (≈ 934 µM) | inactive | inactive | inactive | 11 mm |  |  | 2.5 µg/mL (≈ 7.48 µM) | 10 mm |  | 2.5 µg/mL (≈ 7.48 µM) | inactive | inactive | inactive |  | 
4 | CCOC(=O)C1C(=O)C=C(c2ccccc2)CC1c1cccc([N+](=O)[O-])c1 (stereo not drawn) | 143.6 µg/mL (≈ 393 µM) | 1028.57 µg/mL (≈ 2820 µM) | 165.21 µg/mL (≈ 452 µM) | inactive | inactive | inactive |  |  |  | inactive |  |  | inactive | inactive | inactive | inactive | inactive | inactive
5 | O=C1NN=C2C=C(c3ccc(Br)cc3)CC(c3cccc([N+](=O)[O-])c3)C12 (stereo not drawn) | 77.89 µg/mL (≈ 189 µM) | 106.36 µg/mL (≈ 258 µM) | 103.6 µg/mL (≈ 251 µM) | 2.5 µg/mL (≈ 6.06 µM) | inactive | 2.5 µg/mL (≈ 6.06 µM) |  |  | 13 mm | inactive | 10 mm | 13 mm | 2.5 µg/mL (≈ 6.06 µM) | inactive |  |  | inactive | 
6 | CCOC(=O)C1C(=O)C=C(c2ccc(OC)cc2OC)CC1c1cccc([N+](=O)[O-])c1 (stereo not drawn) | 95.43 µg/mL (≈ 224 µM) | 1006.67 µg/mL (≈ 2370 µM) | 195.65 µg/mL (≈ 460 µM) | inactive | inactive | inactive |  |  |  | inactive |  |  | inactive | inactive | inactive | inactive | inactive | inactive
7 | O=C(/C=C/c1cccc([N+](=O)[O-])c1)c1ccc(Br)cc1 | 122.8 µg/mL (≈ 370 µM) | 202.56 µg/mL (≈ 610 µM) | 170 µg/mL (≈ 512 µM) |  |  |  |  |  |  |  |  |  |  |  |  |  |  | 
8 | O=C1NN=C2C=C(c3ccccc3)CC(c3cccc([N+](=O)[O-])c3)C12 (stereo not drawn) | 59.5 µg/mL (≈ 178 µM) | 93.04 µg/mL (≈ 279 µM) | 98.53 µg/mL (≈ 296 µM) | 2.5 µg/mL (≈ 7.5 µM) | inactive | 2.5 µg/mL (≈ 7.5 µM) |  |  | 13 mm | inactive |  | 12 mm | inactive | inactive |  |  | inactive | inactive
9 | COc1ccc(C(=O)/C=C/c2cccc([N+](=O)[O-])c2)cc1 | 92.46 µg/mL (≈ 326 µM) | 97.32 µg/mL (≈ 344 µM) | 135.27 µg/mL (≈ 478 µM) |  |  |  |  |  |  |  |  |  |  |  |  |  |  | 
10 | CCOC(=O)C1C(=O)C=C(c2ccc(O)cc2)CC1c1cccc([N+](=O)[O-])c1 (stereo not drawn) | 86.67 µg/mL (≈ 227 µM) | 1014 µg/mL (≈ 2660 µM) | 175 µg/mL (≈ 459 µM) | 2.5 µg/mL (≈ 6.56 µM) | inactive | inactive |  |  | 12 mm | inactive | 13 mm |  | 2.5 µg/mL (≈ 6.56 µM) | inactive |  | inactive | inactive | 
11 | O=C1ON=C2C=C(c3ccc(Br)cc3)CC(c3cccc([N+](=O)[O-])c3)C12 (stereo not drawn) | 218.75 µg/mL (≈ 529 µM) | 816.48 µg/mL (≈ 1980 µM) | 305.01 µg/mL (≈ 738 µM) | inactive | inactive | inactive |  |  |  | inactive | 9 mm |  | 2.5 µg/mL (≈ 6.05 µM) | inactive | inactive | inactive | inactive | 
12 | GENTAMICIN |  |  |  | < 0.02 µg/mL | < 0.02 µg/mL | < 0.02 µg/mL |  |  |  | < 0.02 µg/mL |  |  |  |  |  |  |  | 
13 | O=C(/C=C/c1cccc([N+](=O)[O-])c1)c1ccc(O)cc1 | 40.67 µg/mL (≈ 151 µM) | 84.09 µg/mL (≈ 312 µM) | 92.75 µg/mL (≈ 344 µM) |  |  |  |  |  |  |  |  |  |  |  |  |  |  | 
14 | COc1ccc(C2=CC3=NNC(=O)C3C(c3cccc([N+](=O)[O-])c3)C2)cc1 (stereo not drawn) | 38.38 µg/mL (≈ 106 µM) | 85.58 µg/mL (≈ 236 µM) | 86.74 µg/mL (≈ 239 µM) | 2.5 µg/mL (≈ 6.88 µM) | inactive | inactive |  |  | 11 mm | inactive |  |  | inactive | inactive |  | inactive | inactive | inactive
15 | O=C(/C=C/c1cccc([N+](=O)[O-])c1)c1ccccc1 | 112.5 µg/mL (≈ 444 µM) | 104.76 µg/mL (≈ 414 µM) | 165.21 µg/mL (≈ 652 µM) |  |  |  |  |  |  |  |  |  |  |  |  |  |  | 
16 | O=C(/C=C/c1cccc([N+](=O)[O-])c1)c1cccs1 | 90.73 µg/mL (≈ 350 µM) | 1029.41 µg/mL (≈ 3970 µM) | 112.29 µg/mL (≈ 433 µM) |  |  |  |  |  |  |  |  |  |  |  |  |  |  | 
17 | COc1ccc(C2=CC3=NNC(=O)C3C(c3cccc([N+](=O)[O-])c3)C2)c(OC)c1 (stereo not drawn) | 39.67 µg/mL (≈ 101 µM) | 84.39 µg/mL (≈ 215 µM) | 88.75 µg/mL (≈ 226 µM) | 2.5 µg/mL (≈ 6.35 µM) | inactive | inactive |  |  | 9 mm | inactive |  |  | inactive | inactive |  | inactive | inactive | inactive
18 | CCOC(=O)C1C(=O)C=C(c2ccc(OC)cc2)CC1c1cccc([N+](=O)[O-])c1 (stereo not drawn) | 98.53 µg/mL (≈ 249 µM) | 1028 µg/mL (≈ 2600 µM) | 196.5 µg/mL (≈ 497 µM) | inactive | inactive | inactive |  |  |  | inactive |  |  | inactive | inactive | inactive | inactive | inactive | inactive
19 | CCOC(=O)C1C(=O)C=C(c2cccs2)CC1c1cccc([N+](=O)[O-])c1 (stereo not drawn) | 133.66 µg/mL (≈ 360 µM) | 1030.56 µg/mL (≈ 2770 µM) | 208.95 µg/mL (≈ 563 µM) | 2.5 µg/mL (≈ 6.73 µM) | inactive | inactive |  |  | 12 mm | inactive | 8 mm |  | 2.5 µg/mL (≈ 6.73 µM) | inactive |  | inactive | inactive | 
20 | NYSTATIN |  |  |  |  |  |  |  |  |  |  |  |  | < 0.02 µg/mL |  |  |  |  | 
21 | O=C(O)CN(CCN(CC(=O)O)CC(=O)O)CC(=O)O [EDETIC ACID] |  | 50.98 µg/mL (≈ 174 µM) |  |  |  |  |  |  |  |  |  |  |  |  |  |  |  | 
22 | O=C1ON=C2C=C(c3ccc(O)cc3)CC(c3cccc([N+](=O)[O-])c3)C12 (stereo not drawn) | 118.69 µg/mL (≈ 339 µM) | 360.98 µg/mL (≈ 1030 µM) | 202.15 µg/mL (≈ 577 µM) | inactive | 2.5 µg/mL (≈ 7.14 µM) | 2.5 µg/mL (≈ 7.14 µM) |  | 10 mm |  | inactive | 10 mm | 10 mm | 2.5 µg/mL (≈ 7.14 µM) |  | inactive |  | inactive | 
23 | CCOC(=O)C1C(=O)C=C(c2ccc(Br)cc2)CC1c1cccc([N+](=O)[O-])c1 (stereo not drawn) | 409.1 µg/mL (≈ 921 µM) | 1148.57 µg/mL (≈ 2590 µM) | 409.1 µg/mL (≈ 921 µM) | inactive | inactive | inactive |  |  |  | inactive |  |  | inactive | inactive | inactive | inactive | inactive | inactive
24 | O=C1O[C@H]([C@@H](O)CO)C(O)=C1O [ASCORBIC ACID] | 25.26 µg/mL (≈ 143 µM) |  | 37.78 µg/mL (≈ 215 µM) |  |  |  |  |  |  |  |  |  |  |  |  |  |  | 
